From ChEMBL document CHEMBL1142230, “Small-molecule activators of RNase L with broad-spectrum antiviral activity” (Proc Natl Acad Sci U S A, 2007) come the findings set out here.

SMILES strings stand for the structures. Calls of active or inactive are those of the source. The calls are words filed in the database; no cut-off is given here.

For series [1], the target named is T1, 2-5A-dependent ribonuclease (Homo sapiens, UniProt Q05823).
T1 sequence (Q05823 whole entry): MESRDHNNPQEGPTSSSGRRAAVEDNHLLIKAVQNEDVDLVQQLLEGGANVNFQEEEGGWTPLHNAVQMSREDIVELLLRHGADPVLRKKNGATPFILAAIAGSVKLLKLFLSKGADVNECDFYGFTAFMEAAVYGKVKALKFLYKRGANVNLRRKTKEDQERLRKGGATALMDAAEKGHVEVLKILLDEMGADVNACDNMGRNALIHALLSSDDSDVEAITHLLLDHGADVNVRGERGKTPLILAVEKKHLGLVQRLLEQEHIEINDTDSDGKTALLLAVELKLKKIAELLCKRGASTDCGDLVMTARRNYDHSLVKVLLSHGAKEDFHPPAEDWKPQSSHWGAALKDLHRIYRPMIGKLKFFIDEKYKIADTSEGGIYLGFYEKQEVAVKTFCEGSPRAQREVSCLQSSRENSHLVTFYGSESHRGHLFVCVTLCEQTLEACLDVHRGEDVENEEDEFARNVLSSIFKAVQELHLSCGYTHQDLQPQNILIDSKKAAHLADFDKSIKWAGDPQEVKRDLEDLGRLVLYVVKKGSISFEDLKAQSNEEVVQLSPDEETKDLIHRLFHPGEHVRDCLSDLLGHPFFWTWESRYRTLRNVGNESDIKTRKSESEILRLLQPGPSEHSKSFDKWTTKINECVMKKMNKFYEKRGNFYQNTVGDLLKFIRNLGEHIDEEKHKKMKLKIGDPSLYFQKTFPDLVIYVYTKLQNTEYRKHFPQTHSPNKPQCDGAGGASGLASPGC
As to the kind of experiment: Activation of human recombinant Rnase L assessed as cleavage of FRET RNA probe. The gist of the method:
(§1)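 Baculovirus-expressed, FPLC-purified recombinant human RNase L (25 nM) with 100 nM 36-nt 6-FAM/BHQ-1 FRET RNA probe (Km 75 nM) in cleavage buffer: 25 mM Tris·HCl pH 7.4, 100 mM KCl, 10 mM MgCl2, 50 μM ATP, 7 mM 2-mercaptoethanol. 22°C up to 2 h; fluorescence ex 485/em 535 nm. Compounds delivered from DMSO stocks; rescreened without RNase L to remove false positives.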

Series [2] has as its target T2, 2-5A-dependent ribonuclease (Homo sapiens) (UniProt Q05823).
T2 sequence (whole entry): T1 sequence (Q05823 whole entry)
As to the kind of experiment: Activation of human recombinant RNaseL at 40 uM assessed as cleavage of FRET RNA probe. The gist of the method: as §1

The subject of series [3] is HeLaS. As to the kind of experiment: Cytotoxicity against of human HeLaS cells assessed as reduction of cell viability upto 50 uM. The series is classed as functional, cell-based. The gist of the method:
(§2)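 SV40-transformed mouse embryonic fibroblasts or HeLa S cells (10^4/well) treated with compound up to 50 μM for 24 h. MTS reagent added for 3 h at 37°C; absorbance read at 490 nm. Triplicate, with SDs.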

In series [4] the target is T1, 2-5A-dependent ribonuclease. As to the kind of experiment: Displacement of 5'-phosphorylated, 2',5'-oligoadenylate from human recombinant RNase L assessed as decrease in resonance by surface plasma resonance. The gist of the method:
(§3)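 Biotinylated 2-5A immobilized on streptavidin biosensor chips; 10 nM RNase L with varying activator concentrations passed over the chip. Response units recorded over time, and maximum response at equilibrium (Rmax) fitted against concentration by global fit.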

Series [5] concerns the target T2, 2-5A-dependent ribonuclease (Homo sapiens). Put plainly: Induction of dimerization of human RNaseL at 0.06 to 0.25 uM assessed by Western blotting. The gist of the method: (§4)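 RNase L incubated with 2-5A or activator, with or without the cross-linker dimethyl suberimidate. Oligomeric state (monomer vs dimer) read by SDS/PAGE and Western blot probed with anti-RNase L monoclonal antibody.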

Series [6] concerns Respirovirus muris. Put plainly: Antiviral activity against sendai virus in HeLaS cell assessed as suppression of infection. It counts as functional, organism-based. The procedure, abridged: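 HeLa S cells infected with Sendai virus (Cantell), 20 HA units/ml, in serum-free medium for 90 min. Cells washed and given complete medium with compound doses. Supernatant collected at 24 h; viral genomic RNA quantified by real-time RT-PCR; triplicate.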

Series [7] concerns Encephalomyocarditis virus. Put plainly: Antiviral activity against encephalomyocarditis virus in wild type mouse fibroblasts assessed as reduction in viral growth. The series is classed as functional. The procedure, abridged:
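SV40 T antigen-transformed wild-type mouse embryonic fibroblasts were grown in RPMI 1640 with 10% FBS and seeded at 2.5 × 10⁵ cells/well. After 1 h, cells were infected with EMCV strain K (MOI 0.5) in serum-free medium for 1 h, washed with PBS, then fed complete medium containing varied compound amounts. At 12 h, titres were measured by plaque assay on L929 cells, in triplicate.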

The target in series [8] is T2, 2-5A-dependent ribonuclease (Homo sapiens). Put plainly: Activation of human recombinant RNase L assessed as cleavage of p32-labelled RNA molecule at 25 uM after 30 mins.
For series [9] the target is unchanged. Put plainly: Induction of dimerization of human RNaseL at 3 to 12 uM assessed by Western blotting. The procedure, abridged:
as §4

Series [10] can be described thus: Cytotoxicity against mouse fibroblast assessed as reduction of cell viability upto 50 uM. The series is classed as cell-based. The gist of the method: as §2
The target in series [11] is T1, 2-5A-dependent ribonuclease. Put plainly: Binding affinity to human recombinant RNase L. The gist of the method: as §3
For series [12], the system named is Human respirovirus 3. Put plainly: Antiviral activity against human parainfluenza virus3 in HeLaM cells expressing RNaseL R667A mutant […]. It counts as functional. The procedure, abridged:
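HeLa M cells expressing R667A RNase L cDNA were grown in DMEM with 10% FBS. They were infected with HPIV3/GFP (MOI 1.0) in serum-free medium for 90 min, washed with PBS, then given complete medium with varied compound amounts. At 24 h, virus was harvested by two freeze–thaw cycles and titred by plaque assay on CV1 cells, in triplicate.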

Series [13] deals with Human respirovirus 3. Put plainly: Antiviral activity against human parainfluenza virus3 in HeLaS cells expressing wild type RNaseL after 24 hrs by GFP reporter assay. The series is classed as functional. The gist of the method:
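HeLa S cells, with endogenous wild-type RNase L, were infected with HPIV3/GFP at MOI 1.0. After 90 min, medium was removed and cells were washed twice with PBS. Cells were then incubated in complete medium without compound or with 10, 50 or 100 μM compound. GFP fluorescence was imaged by fluorescence microscopy at 24 h post-infection.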

Series [14] concerns Human respirovirus 3. Put plainly: Antiviral activity against human parainfluenza virus3 in HeLaM cells expressing wild type RNaseL by plaque assay.
For series [15], the system named is XMRV. As to the kind of experiment: Antiviral activity against human retrovirus XMRV in human DU145 cells assessed as suppression of infection. Particulars: Xenotropic MuLV-related virus; DU-145. The series is classed as functional, cell-based. The procedure, abridged:
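DU145 cells infected with XMRV for 3 h in FBS-free RPMI 1640 containing 8 μg/ml polybrene, then washed. Treated in triplicate with compound in fresh complete RPMI for 2 d. Reverse transcriptase activity measured in supernatants.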

Series [16] has as its target T2, 2-5A-dependent ribonuclease (Homo sapiens). As to the kind of experiment: Activation of human recombinant RNase L assessed as cleavage of FRET RNA probe at 15 mins. The gist of the method: as §1

For the molecule `CCOC(=O)C1=C(Nc2ccc(Cl)cc2)S/C(=C\c2cccc(O)c2)C1=O`, the EC50 in [1] amounted to 49 µM.
On to `Cc1c(Cl)cccc1NC1=NC(=O)/C(=C/c2ccc([N+](=O)[O-])cc2)S1`, for which the EC50 in [1] is 50 µM.
On to `O=c1[nH]c(-c2cccc([N+](=O)[O-])c2)nc2sc3c(c12)CCCC3`, for which the EC50 in [1] was 22 µM.
With `CCOC(=O)C1=C(Nc2ccccc2)S/C(=C\c2cccc(O)c2)C1=O`, the result in [2], in [5], in series [6], in series [8] and in series [9] was Active. In [3], the result was inactive. In [4], the Kd is 18 µM. The values for the Activity in [7] and in series [10] were 7 and “Not Active”, respectively. Also, in [1], the EC50 amounted to 26 µM.
In the case of `CC(=O)c1ccc(NC(=S)NC(NC(=O)Cc2ccccc2)C(Cl)(Cl)Cl)cc1` (stereo not drawn), in series [1], the EC50 was 79 µM.
Consider `CCCCOC(=O)c1ccc(NC(=S)NC(NC(=O)CC)C(Cl)(Cl)Cl)cc1` (stereo not drawn), for which, in series [1], the EC50 amounted to 90 µM.
As to `Cc1ccc(NC2=NC(=O)/C(=C/c3cccc(O)c3)S2)c(Cl)c1`, the EC50 in [1] came out at 49 µM.
`CCCCOC(=O)c1ccc(NC(=S)NC(NC(C)=O)C(Cl)(Cl)Cl)cc1` (stereo not drawn): in series [1], the EC50 amounted to 99 µM.
As for `Nc1ncnc2c1ncn2[C@@H]1O[C@H](CO[P@](=O)(O)O[C@@H]2[C@H](O)[C@@H](CO[P@](=O)(O)O[C@@H]3[C@H](O)[C@@H](CO[P@](=O)(O)O[P@@](=O)(O)OP(=O)(O)O)O[C@H]3n3cnc4c(N)ncnc43)O[C@H]2n2cnc3c(N)ncnc32)[C@@H](O)[C@H]1O`, the Kd in [4] came out at 0.00022 µM; in series [11] it was 0.04 nM. The EC50 in series [1] is 0.0005 µM.
In the case of `O=c1[nH]c(-c2cccc(O)c2)nc2sc3c(c12)CCCC3`, the outcome in series [2], in series [6], in series [8], in [9], in [14] and in series [15] was Active. Further, the Activity is listed as less than 2 in series [12], 5 in [13], 7 in [7] and “Not Active” in series [10]. Besides, the result in series [3] was inactive. For the same molecule, the Kd in [4] stood at 12 µM. In addition, the EC50 in series [1] was found to be 22 µM.
For the molecule `COc1ccc(Cl)cc1NC(=O)c1cc2c(C)nn(-c3ccccc3)c2s1`, in series [1], the EC50 stood at 48 µM.
Consider `Nc1ncnc2c1ncn2[C@@H]1O[C@H](COP(=O)(O)O[C@@H]2[C@H](O)[C@@H](COP(=O)(O)O[C@@H]3[C@H](O)[C@@H](COP(=O)(O)OP(=O)(O)OP(=O)(O)O)O[C@H]3n3cnc4c(N)ncnc43)O[C@H]2n2cnc3c(N)ncnc32)[C@@H](O)[C@H]1O`, for which the result in series [5], in [16] and in [8] was Active.
As for `O=c1[nH]c(-c2ccc(O)cc2)nc2sc3c(c12)CCCC3`, the EC50 in series [1] was 26 µM.
